Laboratory results taken from ChEMBL document CHEMBL1132271, “1-Benzopyran-4-one antioxidants as aldose reductase inhibitors” (J Med Chem, 1999).
Each block holds one compound with its values, some of them ahead of it.

What was measured:
[1] = target: Aldo-keto reductase family 1 member B1 (Bos taurus) (UniProt P16116); assay: The compound was tested for Inhibitory effect against ALR2 in bovine lenses at 77 uM; type: tissue-based; conditions: Lens of camera-type eye
Outline: (§1)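 ALR2 partly purified from bovine lens (DEAE chromatography), 3.5 mU/mL. Run at 37 °C with 4.7 mM D,L-glyceraldehyde and 0.11 mM NADPH in 0.25 M sodium phosphate pH 6.80 with 0.38 M ammonium sulfate. Inhibitor added in DMSO, 1% final. Blank without substrate.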

[2] = target: T1, Aldo-keto reductase family 1 member B1 (Bos taurus, UniProt P16116); assay: Inhibition of ALR2 (aldose reductase) of bovine lens; outline: as §1
[3] = target: Aldo-keto reductase family 1 member B1 (Bos taurus) (UniProt P16116); assay: The compound was tested for Inhibitory effect uM; conditions: concentration not given here
[4] = target: T1, Aldo-keto reductase family 1 member B1; assay: Inhibition of Aldose reductase 2 of bovine lens; outline: as §1
Liposome [5] = assay: Antioxidant action tested in AAPH-induced malondialdehyde (MDA) liposomes after 15 min; type: functional
Outline: (§2)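 Lipid (LA, 2 mg/mL) suspended in 50 mM Tris pH 7.4 and extruded into micelles with test antioxidant at 0.2 mM final. Peroxidation started with AAPH (10 mM), 37 °C in shaking water bath. Aliquots taken at intervals, mixed with 20% TCA, then 0.67% TBA, boiled 10 min, hexane-extracted. MDA read at 535 nm (ε 1.49×10^5). Means ± SE.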

Liposome [6] = assay: Antioxidant action tested in AAPH-induced malondialdehyde (MDA) liposomes after 60 min; type: functional; outline: as §2
[7] = Proton dissociation constant pKa was determined at 25 degree C; type: physicochemical
Outline: (§3)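 Compound solution added to buffers at ionic strength 0.1 M, pH stepped by 0.25 unit. UV–vis spectra recorded and pH measured with a calibrated electrode. pKa calculated from absorbance change at λmax of the dissociated form, then corrected for ionic strength.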

Liposome [8] = assay: Antioxidant action tested in AAPH-induced malondialdehyde (MDA) of liposomes after 30 min; type: functional; outline: as §2
Liposome [9] = assay: Antioxidant action tested in AAPH-induced malondialdehyde (MDA) of liposomes after 5 min; type: functional; outline: as §2
Liposome [10] = assay: Antioxidant action tested in AAPH-induced malondialdehyde (MDA) of liposomes after 40 min; type: functional; outline: as §2
[11] = target: T2, Aldo-keto reductase family 1 member A1 (Bos taurus, UniProt Q3ZCJ2); assay: The compound was tested for Inhibitory effect against ALR1 in bovine kidneys; type: tissue-based, Kidney
Outline: (§4)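 Run at 37 °C with 20 mM D-glucuronate and 0.12 mM NADPH in 0.1 M sodium phosphate pH 7.20. Inhibitor added in DMSO, 1% final. Blank without substrate.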

[12] = (§5) Compound was tested for Ratio of IC50(ALR1)/(ALR2)
Outline: (§6)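 Ratio of IC50 values. ALR1 (bovine kidney; 20 mM D-glucuronate, 0.12 mM NADPH, pH 7.20) and ALR2 (bovine lens; 4.7 mM D,L-glyceraldehyde, 0.11 mM NADPH, pH 6.80). Both enzymes at 3.5 mU/mL, 37 °C, 1% DMSO. IC50 from log dose–inhibition curves in duplicate.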

Liposome [13] = assay: Antioxidant action tested in AAPH-induced malondialdehyde (MDA) of liposomes after 60 min; type: functional; outline: as §2
Liposome [14] = assay: Antioxidant action tested in AAPH-induced malondialdehyde (MDA) of liposomes after 15 min; type: functional; outline: as §2
Liposome [15] = assay: Antioxidant action tested inAAPH-induced malondialdehyde (MDA) liposomes after 40 min; type: functional, subcellular; outline: as §2
[16] = target: Aldo-keto reductase family 1 member B1 (Bos taurus) (UniProt P16116); assay: as §5; outline: as §6
Liposome [17] = assay: Antioxidant action tested in AAPH-induced malondialdehyde (MDA) liposomes after 5 min; type: functional; outline: as §2
Liposome [18] = assay: Antioxidant action tested in AAPH-induced malondialdehyde (MDA) liposomes after 30 min; type: functional; outline: as §2
[19] = target: T2, Aldo-keto reductase family 1 member A1; assay: The compound was tested for Inhibitory effect against Aldose reductase 1 in bovine kidneys; outline: as §4
[20] = The compound was tested for the pKa (+/-SD) values at 25 degree C; type: physicochemical; outline: as §3
[21] = tested on: Aldo-keto reductase family 1 member A1, aldehyde reductase ALR1 (Bos taurus); assay: The compound was tested for Inhibitory effect uM; conditions: concentration not given here

T2 sequence (Q3ZCJ2 2-325 limits assumed): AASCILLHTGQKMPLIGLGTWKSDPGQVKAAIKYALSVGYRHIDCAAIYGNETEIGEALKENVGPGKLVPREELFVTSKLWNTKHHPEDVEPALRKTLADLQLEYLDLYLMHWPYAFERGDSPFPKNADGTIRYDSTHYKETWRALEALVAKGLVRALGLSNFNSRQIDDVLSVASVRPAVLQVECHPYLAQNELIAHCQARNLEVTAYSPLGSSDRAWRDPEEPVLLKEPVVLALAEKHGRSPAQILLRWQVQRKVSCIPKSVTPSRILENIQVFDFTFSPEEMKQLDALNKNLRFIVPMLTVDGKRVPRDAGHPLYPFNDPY

Compound: O=c1c(Cc2ccc(O)cc2)coc2cc(O)ccc12
- IC50 [2]: 60.5 µM

Compound: O=c1c(Cc2ccc(-c3ccccc3)cc2)c(Cc2ccc(O)cc2)oc2cc(O)ccc12
- inhibition [3]: 0%

Compound: O=c1cc(-c2ccc(O)c(O)c2)oc2cc(O)cc(O)c12 [LUTEOLIN]
- IC50 [2]: 9.57 µM

Compound: COc1ccc2c(=O)cc(-c3ccccc3)oc2c1
- inhibition [3]: 32%

Compound: O=c1c(O)c(-c2ccccc2)oc2ccccc12
- inhibition [3]: 0%

Compound: O=c1cc(C(c2ccccc2)c2ccccc2)oc2cc(O)ccc12
- IC50 [4]: 10.9 µM

Compound: O=c1c(Cc2ccccc2)c(Cc2ccc(O)cc2)oc2cc(O)ccc12
- IC50 [4]: 14.2 µM

Compound: O=c1cc(-c2ccc(O)c(O)c2)oc2cc(O)ccc12
- IC50 [2]: 6.52 µM

Compound: O=c1cc(-c2ccccc2)oc2cc(O)c([N+](=O)[O-])cc12
- IC50 [2]: 3.87 µM
- pKa [20]: 5.3
- inhibition [21]: 27.5%

Compound: O=c1ccoc2cc(O)ccc12
- Ratio [16]: 1
- IC50 [19]: 114 µM
- IC50 [4]: 137 µM

Compound: O=c1cc(-c2ccccc2)oc2cccc(O)c12
- inhibition [3]: 0%

Compound: Cc1cc(C(C)(C)C)c(O)c(C(C)(C)C)c1
- Activity (Liposome [8]): 1.33 nM ml-1
- Activity (Liposome [9]): 1.62 nM ml-1
- Activity (Liposome [10]): 1.23 nM ml-1
- Activity (Liposome [13]): 0.937 nM ml-1
- Activity (Liposome [14]): 1.33 nM ml-1

Further lines, with some results ahead:

- inhibition [1]: 18%
Compound: COc1ccc2c(=O)c(Cc3ccc(O)cc3)coc2c1

- inhibition [3]: 40%
Compound: COc1ccc2oc(Cc3ccc(O)cc3)cc(=O)c2c1

- IC50 [4]: 85.7 µM
Compound: Cc1oc2cc(O)ccc2c(=O)c1Cc1ccc(O)cc1

- pKa [7]: 8.89
- IC50 [4]: 13.1 µM
Compound: O=c1cc(Cc2ccc(O)cc2)oc2ccc(O)cc12
- Activity (Liposome [5]): 1.54 nM ml-1
- Activity (Liposome [6]): 1.27 nM ml-1
- Activity (Liposome [8]): 1.46 nM ml-1
- Activity (Liposome [9]): 1.19 nM ml-1
- Activity (Liposome [10]): 1.29 nM ml-1

- IC50 [11]: 13.2 µM
- IC50 [2]: 3.14 µM
- Ratio [12]: 4.2
Compound: O=c1cc(Cc2ccc(O)c(O)c2)oc2cc(O)ccc12
- Activity (Liposome [8]): 1.07 nM ml-1
- Activity (Liposome [9]): 0.935 nM ml-1
- Activity (Liposome [10]): 0.852 nM ml-1
- Activity (Liposome [13]): 1.53 nM ml-1
- Activity (Liposome [14]): 1.18 nM ml-1

- Ratio [16]: 6.7
- IC50 [19]: 16.8 µM
- IC50 [4]: 2.5 µM
Compound: O=c1cc(Cc2ccc(O)cc2)oc2cc(O)ccc12
- Activity (Liposome [5]): 1.95 nM ml-1
- Activity (Liposome [15]): 2.1 nM ml-1
- Activity (Liposome [6]): 1.81 nM ml-1
- Activity (Liposome [17]): 2.02 nM ml-1
- Activity (Liposome [18]): 1.9 nM ml-1

- inhibition [3]: 0%
Compound: COc1ccc(Cc2cc(=O)c3ccc(OC)cc3o2)cc1

- Ratio [16]: 5.9
- IC50 [19]: 39.2 µM
- IC50 [4]: 6.61 µM
Compound: O=c1cc(Cc2ccccc2)oc2cc(O)ccc12

- IC50 [4]: 10.9 µM
Compound: O=C(O)c1ccc2c(=O)cc(Cc3ccc(O)cc3)oc2c1

- Ratio [16]: 98.5
- IC50 [19]: 128 µM
- IC50 [4]: 1.3 µM
Compound: O=C(O)Cc1ccc2c(=O)cc(Cc3ccc(O)cc3)oc2c1

- IC50 [4]: 22.3 µM
Compound: O=c1cc(Cc2ccc3ccccc3c2)oc2cc(O)ccc12

- IC50 [4]: 29.4 µM
Compound: O=c1cc(CCCc2ccc(O)cc2)oc2cc(O)ccc12

- Ratio [16]: 2.4
- pKa [7]: 7.35
- IC50 [19]: 16.6 µM
- IC50 [4]: 7.01 µM
Compound: COc1ccc(Cc2cc(=O)c3ccc(O)cc3o2)cc1

- IC50 [4]: 41 µM
Compound: O=c1cc(CCc2ccc(O)cc2)oc2cc(O)ccc12

- inhibition [3]: 37%
Compound: COc1ccc2c(=O)cc(Cc3ccc(O)cc3)oc2c1
